Data taken from ChEMBL document CHEMBL3804761, “Synthesis of a stable and orally bioavailable englerin analogue” (Bioorg Med Chem Lett, 2016).

How the values were obtained:
Type in all cases: functional
HT-29 = test: Growth inhibition of human HT-29 cells assessed as cell growth at 10 uM incubated for 48 hrs by sulforhodamine B assay relative to control; details: HT-29, 48 h, read-out: Activity
How it was run: (§1)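 Run in the standard NCI 60-cell-line screen. Cells were exposed to drug for two days, and the read-out was sulforhodamine B staining. Compound was tested at a single final concentration of 10 µM in every line, and results are reported as growth percent.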

[1] = Growth inhibition of human COLO205 cells assessed as cell growth at 10 uM incubated for 48 hrs by sulforhodamine B assay relative to control; details: COLO 205, 48 h, read-out: Activity; how it was run: as §1
[2] = Growth inhibition of human MOLT4 cells incubated for 48 hrs by sulforhodamine B assay; details: MOLT-4, 48 h; for TGI: read-out: pTGI (converted)
How it was run: (§2)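 NCI 60-cell-line panel, standard protocol. Cells exposed to compound for two days, growth read by sulforhodamine B staining. Tested at five 10-fold dilutions, top concentration 100 µM, to give dose-response curves.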

SK-MEL-2 = test: Growth inhibition of human SK-MEL-2 cells assessed as cell growth at 10 uM incubated for 48 hrs by sulforhodamine B assay relative to control; details: SK-MEL-2, 48 h, read-out: Activity; how it was run: as §1
[3] = Growth inhibition of human DU145 cells assessed as cell growth at 10 uM incubated for 48 hrs by sulforhodamine B assay relative to control; details: DU-145, 48 h, read-out: Activity; how it was run: as §1
K562 = test: Growth inhibition of human K562 cells assessed as cell growth at 10 uM incubated for 48 hrs by sulforhodamine B assay relative to control; details: K562, 48 h, read-out: Activity; how it was run: as §1
SR = test: Growth inhibition of human SR cells assessed as cell growth at 10 uM incubated for 48 hrs by sulforhodamine B assay relative to control; details: read-out: Activity; how it was run: as §1
[4] = Growth inhibition of human HCT116 cells assessed as cell growth at 10 uM incubated for 48 hrs by sulforhodamine B assay relative to control; details: HCT-116, 48 h, read-out: Activity; how it was run: as §1
[5] = Growth inhibition of human SNB19 cells assessed as cell growth at 10 uM incubated for 48 hrs by sulforhodamine B assay relative to control; details: SNB-19, 48 h, read-out: Activity; how it was run: as §1
[6] = Growth inhibition of human HL-60(TB) cells incubated for 48 hrs by sulforhodamine B assay; details: HL-60, 48 h; for CC50: read-out: pLC50 (the source's name) (converted); for TGI: read-out: pTGI (converted); how it was run: as §2
[7] = Growth inhibition of human Caki1 cells assessed as cell growth at 10 uM incubated for 48 hrs by sulforhodamine B assay relative to control; details: CAKI-1, 48 h, read-out: Activity; how it was run: as §1
[8] = Growth inhibition of human DU145 cells incubated for 48 hrs by sulforhodamine B assay; details: DU-145, 48 h; for CC50: read-out: pLC50 (the source's name) (converted); for TGI: read-out: pTGI (converted); how it was run: as §2
[9] = Growth inhibition of human OVCAR3 cells assessed as cell growth at 10 uM incubated for 48 hrs by sulforhodamine B assay relative to control; details: OVCAR-3, 48 h, read-out: Activity; how it was run: as §1
[10] = Growth inhibition of human TK10 cells assessed as cell growth at 10 uM incubated for 48 hrs by sulforhodamine B assay relative to control; details: TK-10, 48 h, read-out: Activity
How it was run: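 NCI 60-cell line standard protocol, one-dose screen: single final concentration 10 µM, 2-day drug exposure, sulforhodamine B (SRB) endpoint; read-out is growth percent relative to untreated control.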

[11] = Growth inhibition of human MOLT4 cells assessed as cell growth at 10 uM incubated for 48 hrs by sulforhodamine B assay relative to control; details: MOLT-4, 48 h, read-out: Activity; how it was run: as §1
ACHN = test: Growth inhibition of human ACHN cells incubated for 48 hrs by sulforhodamine B assay; details: for TGI: read-out: pTGI (converted); how it was run: as §2
[12] = Growth inhibition of human Hs 578T cells incubated for 48 hrs by sulforhodamine B assay; details: for CC50: read-out: pLC50 (the source's name) (converted); for TGI: read-out: pTGI (converted)
[13] = Growth inhibition of human RXF393 cells incubated for 48 hrs by sulforhodamine B assay; details: RXF 393, 48 h
How it was run: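 Run in the NCI 60-cell-line protocol, with 2-day drug exposure and sulforhodamine B read-out. Dose-response testing used five 10-fold dilutions starting from a high concentration of 100 µM.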

[14] = Growth inhibition of human SNB19 cells incubated for 48 hrs by sulforhodamine B assay; details: SNB-19, 48 h; for CC50: read-out: pLC50 (the source's name) (converted); for TGI: read-out: pTGI (converted)
How it was run: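 Tested in the standard NCI 60-cell-line protocol with two-day drug exposure and a sulforhodamine B endpoint. Compounds were first screened at a single final concentration of 10 µM, reported as growth percent. They were then run as five 10-fold dilutions starting from a high concentration of 100 µM to give dose-response curves.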

[15] = Growth inhibition of human SF539 cells incubated for 48 hrs by sulforhodamine B assay; details: SF-539, 48 h; for TGI: read-out: pTGI (converted); how it was run: as §2
[16] = Growth inhibition of human SKOV3 cells assessed as cell growth at 10 uM incubated for 48 hrs by sulforhodamine B assay relative to control; details: SK-OV-3, 48 h, read-out: Activity; how it was run: as §1
[17] = Growth inhibition of human HCT15 cells assessed as cell growth at 10 uM incubated for 48 hrs by sulforhodamine B assay relative to control; details: HCT-15, 48 h, read-out: Activity; how it was run: as §1
[18] = Growth inhibition of human RPMI8226 cells assessed as cell growth at 10 uM incubated for 48 hrs by sulforhodamine B assay relative to control; details: RPMI-8226, 48 h, read-out: Activity; how it was run: as §1
SK-MEL-5 [19] = test: Growth inhibition of human SK-MEL-5 cells incubated for 48 hrs by sulforhodamine B assay; details: SK-MEL-5, 48 h; for TGI: read-out: pTGI (converted); how it was run: as §2
[20] = Growth inhibition of human PC3 cells assessed as cell growth at 10 uM incubated for 48 hrs by sulforhodamine B assay relative to control; details: PC-3, 48 h, read-out: Activity; how it was run: as §1
SK-MEL-5 [21] = test: Growth inhibition of human SK-MEL-5 cells assessed as cell growth at 10 uM incubated for 48 hrs by sulforhodamine B assay relative to control; details: SK-MEL-5, 48 h, read-out: Activity; how it was run: as §1
Malme-3M = test: Growth inhibition of human MALME-3M cells incubated for 48 hrs by sulforhodamine B assay; details: for TGI: read-out: pTGI (converted); how it was run: as §2
[22] = Growth inhibition of human HOP92 cells assessed as cell growth at 10 uM incubated for 48 hrs by sulforhodamine B assay relative to control; details: HOP-92, 48 h, read-out: Activity
How it was run: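 Single-dose screen in the NCI 60-cell-line panel at one final concentration of 10 µM. Two-day drug exposure with a sulforhodamine B endpoint. Values are growth percent for each cell line.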

Structure (SMILES): CC(C)[C@@]12C[C@@H](NC(=O)CO)[C@@](C)(O1)[C@@H]1CC[C@@H](C)[C@H]1[C@@H]2OC(=O)c1ccc2ccccc2c1
- growth at 10 µM (HT-29): 93.7%
- growth at 10 µM [1]: 110%
- GI50 [2]: 18.6 µM
- LC50 [2]: 89.1 µM
- TGI [2]: 40.7 µM
- growth at 10 µM (SK-MEL-2): 100%
- growth at 10 µM [3]: 98.4%
- growth at 10 µM (K562): 91.2%
- growth at 10 µM (SR): 82.5%
- growth at 10 µM [4]: 75.7%
- growth at 10 µM [5]: 97.2%
- GI50 [6]: 20.4 µM
- CC50 [6]: 87.1 µM
- TGI [6]: 41.7 µM
- growth at 10 µM [7]: 52.6%
- GI50 [8]: 16.2 µM
- CC50 [8]: 56.2 µM
- TGI [8]: 30.2 µM
- growth at 10 µM [9]: 98.8%
- growth at 10 µM [10]: 102%
- growth at 10 µM [11]: 74.9%
- GI50 (ACHN): 5.37 µM
- LC50 (concentration killing 50% of cells) (ACHN): 42.7 µM
- TGI (ACHN): 17 µM
- GI50 ([12]; read-out: GI50): 2.23 µM
- GI50 ([12]; read-out: pGI50 (converted)): 2.24 µM
- CC50 [12]: > 100 µM
- TGI [12]: 8.91 µM
- GI50 [13]: 6.17 µM
- CC50 ([13]; read-out: pLC50 (the source's name) (converted)): 49 µM
- TGI ([13]; read-out: pTGI (converted)): 20.4 µM
- GI50 [14]: 16.2 µM
- CC50 [14]: 60.3 µM
- TGI [14]: 31.6 µM
- GI50 [15]: 15.5 µM
- LC50 [15]: 55 µM
- TGI [15]: 29.5 µM
- growth at 10 µM [16]: 96.4%
- growth at 10 µM [17]: 90.8%
- growth at 10 µM [18]: 67.6%
- GI50 (SK-MEL-5 [19]): 16.6 µM
- LC50 (SK-MEL-5 [19]): 56.2 µM
- TGI (SK-MEL-5 [19]): 30.9 µM
- growth at 10 µM [20]: 66.9%
- growth at 10 µM (SK-MEL-5 [21]): 93.5%
- GI50 (Malme-3M): 16.2 µM
- LC50 (Malme-3M): 69.2 µM
- TGI (Malme-3M): 33.1 µM

Structure (SMILES): C/C(=C\C(=O)O[C@H]1[C@@H]2[C@H](C)CC[C@H]2[C@]2(C)O[C@@]1(C(C)C)C[C@H]2NC(=O)CO)c1ccccc1
- growth at 10 µM (HT-29): 98.7%
- growth at 10 µM [1]: 107%
- GI50 [2]: 25.7 µM
- LC50 [2]: > 100 µM
- TGI [2]: 81.3 µM
- growth at 10 µM (SK-MEL-2): 104%
- growth at 10 µM [3]: 119%
- growth at 10 µM (K562): 92.3%
- growth at 10 µM (SR): 117%
- growth at 10 µM [4]: 101%
- growth at 10 µM [22]: 87.1%
- growth at 10 µM [5]: 108%
- GI50 [6]: 17.8 µM
- CC50 [6]: > 100 µM
- TGI [6]: 61.7 µM
- growth at 10 µM [7]: 99%
- GI50 [8]: 60.3 µM
- CC50 [8]: > 100 µM
- TGI [8]: > 100 µM
- growth at 10 µM [9]: 121%
- growth at 10 µM [10]: 109%
- growth at 10 µM [11]: 125%
- GI50 (ACHN): 3.31 µM
- LC50 (concentration killing 50% of cells) (ACHN): > 100 µM
- TGI (ACHN): 16.2 µM
- GI50 ([12]; read-out: GI50): 2.24 µM
- GI50 ([12]; read-out: pGI50 (converted)): 2.24 µM
- CC50 [12]: > 100 µM
- TGI [12]: 6.92 µM
- GI50 [14]: 74.1 µM
- CC50 [14]: > 100 µM
- TGI [14]: > 100 µM
- GI50 [15]: 49 µM
- LC50 [15]: > 100 µM
- TGI [15]: > 100 µM
- growth at 10 µM [16]: 110%
- growth at 10 µM [17]: 100%
- GI50 (SK-MEL-5 [19]): 19.5 µM
- LC50 (SK-MEL-5 [19]): 95.5 µM
- TGI (SK-MEL-5 [19]): 43.7 µM
- growth at 10 µM [20]: 83.1%
- growth at 10 µM (SK-MEL-5 [21]): 101%
- GI50 (Malme-3M): 26.3 µM
- LC50 (Malme-3M): > 100 µM
- TGI (Malme-3M): > 100 µM
